For two molecules, Efficacy index, Apoptosis index and IC50 results are on record in ChEMBL document CHEMBL1145048, “Functionalized glycomers as growth inhibitors and inducers of apoptosis in human glioblastoma cells” (J Med Chem, 2003).

Molecules are shown by their SMILES.

A short description of assay [1]: Efficacy index was evaluated as ratio of inhibition of DNA synthesis (3HT incorporation) to inhibition of growth(MTT) for human glioblastoma LNZ308 cells at 0 uM concentration. The class given is functional, cell-based. Put shortly:
(§1)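 Cells grown 24 h with FCS, then deprived of FCS for 10 h, then exposed to glycomers for 12 h. In adherent cells, MTT reduction (540 nm), [3H]-thymidine incorporation (cpm) and nucleosome-fragment apoptosis index (treated vs control) were measured. Efficacy index = ratio of thymidine incorporation or apoptosis index to MTT reduction.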

Assay [2] in a line: Efficacy index was evaluated as ratio of inhibition of DNA synthesis (3HT incorporation) to inhibition of growth(MTT) for human glioblastoma LNZ308 cells at 11.3 uM concentration. It counts as functional, cell-based. Put shortly: as §1
The nature of assay [3]: Efficacy index was evaluated as ratio of apoptosis index to MTT reduction for human glioblastoma LNZ308 cells at 0 uM concentration. The class given is functional, cell-based. The procedure, abridged:
as §1
For orientation: Tetrazolium assays rely on reduction of a dye to a coloured formazan, in cell work by metabolically active cells.

Assay [4] is described as follows: Apoptosis index was determined against human glioblastoma LNZ308 cells at 16 uM and total exposure time of 10 hours. It counts as functional. The procedure, abridged:
(§2)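 Cells seeded to half confluence in DMEM-10% FCS for 24 h, then held 24 h without FCS before glycomer addition in serum-free medium. At the end of the incubation, histone-associated DNA fragments (mono- and oligonucleosomes) in still-adherent cells were measured by photometric ELISA (absorbance 405 nm). Apoptosis index = absorbance of treated / untreated wells, untreated set at 1.00. Done in triplicate.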

Assay [5] can be described thus: Efficacy index was evaluated as ratio of inhibition of DNA synthesis (3HT incorporation) to inhibition of growth(MTT) for human glioblastoma LN18 cells at 11.3 uM concentration. It counts as functional, cell-based. Put shortly: as §1
Assay [6] in a line: Efficacy index was evaluated as ratio of inhibition of DNA synthesis (3HT incorporation) to inhibition of growth(MTT) for human glioblastoma LNZ308 cells at 22.5 uM concentration. It counts as functional, cell-based. Put shortly:
as §1

The nature of assay [7]: Efficacy index was evaluated as ratio of apoptosis index to MTT reduction for human glioblastoma LN18 cells at 22.5 uM concentration. The class given is functional, cell-based. Put shortly:
as §1

Assay [8] can be described thus: Efficacy index was evaluated as ratio of apoptosis index to MTT reduction for human glioblastoma LNZ308 cells at 22.5 uM concentration. The class given is functional, cell-based. The procedure, abridged: as §1
The nature of assay [9]: Efficacy index was evaluated as ratio of inhibition of DNA synthesis (3HT incorporation) to inhibition of growth(MTT) for human glioblastoma LNZ308 cells at 4.5 uM concentration. The class given is functional, cell-based. Put shortly: as §1
A short description of assay [10]: Efficacy index was evaluated as ratio of apoptosis index to MTT reduction for human glioblastoma LN18 cells at 11.3 uM concentration. The class given is functional, cell-based. The procedure, abridged: as §1
Assay [11] in a line: Glycomer activity determined as growth inhibition of human glioblastoma LN18 cells. The class given is functional, cell-based. Conditions: Homo sapiens, LN-18. Put shortly:
(§3)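 Cells grown 24 h with FCS, then 24 h without FCS, then exposed to glycomers at increasing concentrations in serum-free medium for 24 h. MTT at 0.2 mg/mL was added for the last 2 h, formazan was dissolved in 0.1 N HCl/2-propanol and read at 540 nm. Growth inhibition = treated/control MTT reduction. IC50 is the concentration giving 50% inhibition from dose–response curves. Triplicate, mean ± SD.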

Assay [12] can be described thus: Efficacy index was evaluated as ratio of apoptosis index to MTT reduction for human glioblastoma LNZ308 cells at 4.5 uM concentration. It counts as functional, cell-based. Put shortly:
as §1

Assay [13] is described as follows: Glycomer activity determined as growth inhibition of human glioblastoma LNZ308 cells. The class given is functional, cell-based. Conditions: Homo sapiens, LNZ308. The procedure, abridged:
as §3

A short description of assay [14]: Efficacy index was evaluated as ratio of inhibition of DNA synthesis (3HT incorporation) to inhibition of growth(MTT) for human glioblastoma LN18 cells at 4.5 uM concentration. It counts as functional, cell-based. The procedure, abridged:
as §1

A short description of assay [15]: Efficacy index was evaluated as ratio of apoptosis index to MTT reduction for human glioblastoma LNZ308 cells at 11.3 uM concentration. The class given is functional, cell-based. Put shortly: as §1
A short description of assay [16]: Efficacy index was evaluated as ratio of inhibition of DNA synthesis (3HT incorporation) to inhibition of growth(MTT) for human glioblastoma LN18 cells at 22.5 uM concentration. It counts as functional, cell-based. The procedure, abridged: as §1
Assay [17] in a line: Apoptosis index was determined against human glioblastoma LN18 cells at 16 uM after total exposure of 10 hours. It counts as functional. Put shortly: as §2
The nature of assay [18]: Efficacy index was evaluated as ratio of apoptosis index to MTT reduction for human glioblastoma LN18 cells at 4.5 uM concentration. The class given is functional, cell-based. The procedure, abridged: as §1
A short description of assay [19]: Efficacy index was evaluated as ratio of inhibition of DNA synthesis (3HT incorporation) to inhibition of growth(MTT) for human glioblastoma LN18 cells at 0 uM concentration. It counts as functional, cell-based. The procedure, abridged: as §1
Assay [20] can be described thus: Efficacy index was evaluated as ratio of apoptosis index to MTT reduction for human glioblastoma LN18 cells at 0 uM concentration. It counts as functional, cell-based. The procedure, abridged: as §1
Assay [21] can be described thus: Apoptosis index was determined against human glioblastoma LNZ308 cells at 25 uM after total exposure time of 24 hours. The class given is functional. The procedure, abridged: as §2
A short description of assay [22]: Apoptosis index was determined against human glioblastoma LN18 cells at 25 uM after total exposure time of 24 hours. It counts as functional. Put shortly:
as §2

As for `C=CCO[C@H]1[C@H](O)[C@H](COS(=O)(=O)c2cccc(C(F)(F)F)c2)O[C@@H](Oc2ccc(I)cc2)[C@H]1OC(=O)CC`, the Efficacy index in assay [1] turned out to be 9.79; in assay [2], 1.23; in assay [3] it was 0.95; in assay [5], 0.23; in assay [6], 0.24; in assay [7], 9.6. For the same molecule, the Efficacy index stood at 5.09 in [8]; 5 in assay [9]; 3.51 in [10]; 0.99 in assay [12]; 4.87 in assay [14]; 2.03 in assay [15]. The Efficacy index in assay [16] was found to be 0.3; in [18] it was 1.19; in [19] it was 16.2; in [20], 0.93. Further, the Apoptosis index in [4] turned out to be 8.97; in [17], 3.82. The half-inhibitory concentration (IC50) in assay [11] was 7 µM; in [13], 11.5 µM.

`C=CCO[C@H]1[C@H](O)[C@H](COS(=O)(=O)c2cccc(C(F)(F)F)c2)O[C@@H](Oc2ccc(I)cc2)[C@H]1OC(=O)C(C)C`: the IC50 in assay [11] was 12.5 µM; in assay [13] it was 8.5 µM. The Apoptosis index was found to be 1.09 in assay [21] and 1.1 in [22].

What is called IC50 is the concentration that gives 50% inhibition. Lower therefore signals greater potency in that assay.
